The values below come from ChEMBL document CHEMBL4138150, “Quinoline derivatives bearing pyrazole moiety: Synthesis and biological evaluation as possible antibacterial and antifungal agents” (2018).

Assay [1] has as its system Shigella flexneri. Kind of assay: Antimicrobial activity against Shigella flexneri RCMB 0100542 after overnight incubation by macro-tube dilution technique. The format is functional. The essentials:
(§1)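 Macro-tube twofold dilution following NCCLS guidance, run in nutrient broth. The first tube held 10 mg compound in 2.0 mL DMSO and was serially halved 1:1 into 1.0 mL broth through tube 14; tube 15 was the control. The inoculum was suspended to turbidity in 5.0 mL broth, 0.2 mL was diluted into 40 mL, and 1.0 mL was added per tube. Tubes were incubated overnight at 37 °C. MIC was the lowest concentration with no growth.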

Assay [2] has as its system Proteus vulgaris. Kind of assay: Antimicrobial activity against Proteus vulgaris RCMB 010085 after overnight incubation by macro-tube dilution technique. The format is functional. The essentials:
as §1

For assay [3], the system named is Klebsiella pneumoniae. Kind of assay: Antimicrobial activity against Klebsiella pneumoniae RCMB 010093 after overnight incubation by macro-tube dilution technique. Format: functional. The essentials: as §1
For assay [4], the system named is Shigella flexneri. Kind of assay: Antimicrobial activity against Shigella flexneri RCMB 0100542 assessed as diameter of zone inhibition at 1 mg/ml after 24 hrs by agar well diffusion assay. The format is functional, organism-based. The essentials: (§2)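 Agar well diffusion on nutrient agar spread with 100 µL of bacterial suspension at 1 x10^8 CFU/mL. Wells 10 mm wide were loaded with 100 µL of solution: test compounds at 5 mg/mL in DMSO, ampicillin or gentamycin standards at 1 mg/mL, DMSO negative control. Plates were incubated 24 h at 37 °C, and inhibition zone diameter (mm) was averaged over triplicates.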
In general terms: A growth-free zone around the sample is the usual read-out of agar diffusion tests.

Assay [5] deals with Klebsiella pneumoniae. Kind of assay: Antimicrobial activity against Klebsiella pneumoniae RCMB 010093 assessed as diameter of zone inhibition at 1 mg/ml after 24 hrs by agar well diffusion assay. Format: functional, organism-based. The essentials:
as §2

The subject of assay [6] is Proteus vulgaris. Nature of the assay: Antimicrobial activity against Proteus vulgaris RCMB 010085 assessed as diameter of zone inhibition at 1 mg/ml after 24 hrs by agar well diffusion assay. Format: functional, organism-based. The essentials:
as §2

Assay [7] relates to Staphylococcus aureus. Nature of the assay: Antimicrobial activity against Staphylococcus aureus RCMB 010027 after overnight incubation by macro-tube dilution technique. The format is functional. The essentials: as §1
Assay [8] relates to Staphylococcus epidermidis. Nature of the assay: Antimicrobial activity against Staphylococcus epidermidis RCMB 010024 assessed as diameter of zone inhibition at 1 mg/ml after 24 hrs by agar well diffusion assay. Format: functional. The conditions noted are these: RCMB 010024, 24 h, read-out: DIZ.
Assay [9] concerns Bacillus subtilis. Kind of assay: Antimicrobial activity against Bacillus subtilis RCMB 010063 assessed as diameter of zone inhibition at 1 mg/ml after 24 hrs by agar well diffusion assay. The format is functional. The conditions noted are these: RCMB 010063, 24 h, read-out: DIZ.
The subject of assay [10] is Bacillus subtilis. Nature of the assay: Antimicrobial activity against Bacillus subtilis RCMB 010063 after overnight incubation by macro-tube dilution technique. The format is functional. The essentials: as §1
Assay [11] deals with Staphylococcus epidermidis. Nature of the assay: Antimicrobial activity against Staphylococcus epidermidis RCMB 010024 after overnight incubation by macro-tube dilution technique. Format: functional. The essentials:
as §1

The subject of assay [12] is Staphylococcus aureus. Kind of assay: Antimicrobial activity against Staphylococcus aureus RCMB 010027 assessed as diameter of zone inhibition at 1 mg/ml after 24 hrs by agar well diffusion assay. Format: functional. The conditions noted are these: RCMB 010027, 24 h, read-out: DIZ.
Assay [13] relates to Candida albicans. Nature of the assay: Antimicrobial activity against Candida albicans RCMB 05035 assessed as diameter of zone inhibition at 5 mg/ml after 72 hrs by agar well diffusion assay. The conditions noted are these: RCMB 05035, 72 h, read-out: DIZ. The format is functional. The essentials:
(§3)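 Fungi (1 x10^6 CFU/mL, 100 µL) were spread on Sabouraud dextrose agar. 10 mm wells were loaded with 100 µL of test solution at 5 mg/mL in DMSO, or amphotericin B standard at 1 mg/mL. A DMSO negative control was included. Plates were incubated 72 h at 28 °C. Inhibition zone diameter (mm) was recorded as the average of triplicate runs.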

For assay [14], the system named is Aspergillus clavatus. Nature of the assay: Antimicrobial activity against Aspergillus clavatus RCMB 02593 after 72 hrs by macro-tube dilution technique. The conditions noted are these: RCMB 02593, 72 h. Format: functional. The essentials:
(§4)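 Twofold macro-tube dilution following NCCLS guidance, run in malt extract broth. 10 mg compound in 2.0 mL DMSO in tube 1 was serially diluted 1:1 through tube 14 into 1.0 mL broth; tube 15 was the control. Culture was suspended to turbidity in 5.0 mL broth, 0.2 mL was diluted into 40 mL, and 1.0 mL was added per tube. Incubation was 72 h at 30 °C. MIC was the lowest concentration with no growth.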

Assay [15] relates to Candida albicans. Kind of assay: Antimicrobial activity against Candida albicans RCMB 05035 after 72 hrs by macro-tube dilution technique. The format is functional. The conditions noted are these: RCMB 05035, 72 h. The essentials: as §4
For assay [16], the system named is Bacillus subtilis. Kind of assay: Antimicrobial activity against Bacillus subtilis RCMB 010063 assessed as diameter of zone inhibition at 5 mg/ml after 24 hrs by agar well diffusion assay. The format is functional. The conditions noted are these: RCMB 010063, 24 h, read-out: DIZ. The essentials:
(§5)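 Agar well diffusion: 100 µL of 1 x10^8 CFU/mL bacteria was spread on nutrient agar. 10 mm wells received 100 µL of compound at 5 mg/mL in DMSO, or ampicillin or gentamycin standards at 1 mg/mL. DMSO served as negative control. Plates were incubated 24 h at 37 °C. Inhibition zone diameter (mm) was measured as the mean of triplicates.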

Assay [17] has as its system Staphylococcus epidermidis. Nature of the assay: Antimicrobial activity against Staphylococcus epidermidis RCMB 010024 assessed as diameter of zone inhibition at 5 mg/ml after 24 hrs by agar well diffusion assay. The format is functional. The conditions noted are these: RCMB 010024, 24 h, read-out: DIZ. The essentials:
as §5

Assay [18] concerns Proteus vulgaris. Kind of assay: Antimicrobial activity against Proteus vulgaris RCMB 010085 assessed as diameter of zone inhibition at 5 mg/ml after 24 hrs by agar well diffusion assay. Format: functional. The conditions noted are these: RCMB 010085, 24 h, read-out: DIZ. The essentials:
as §5

Assay [19] deals with Klebsiella pneumoniae. Kind of assay: Antimicrobial activity against Klebsiella pneumoniae RCMB 010093 assessed as diameter of zone inhibition at 5 mg/ml after 24 hrs by agar well diffusion assay. Format: functional. The conditions noted are these: RCMB 010093, 24 h, read-out: DIZ. The essentials: as §5
The subject of assay [20] is Aspergillus fumigatus. Nature of the assay: Antimicrobial activity against Aspergillus fumigatus RCMB 02564 assessed as diameter of zone inhibition at 5 mg/ml after 72 hrs by agar well diffusion assay. The conditions noted are these: RCMB 02564, 72 h, read-out: DIZ. Format: functional. The essentials:
as §3

Assay [21] deals with Staphylococcus aureus. Nature of the assay: Antimicrobial activity against Staphylococcus aureus RCMB 010027 assessed as diameter of zone inhibition at 5 mg/ml after 24 hrs by agar well diffusion assay. The conditions noted are these: RCMB 010027, 24 h, read-out: DIZ. The format is functional. The essentials:
as §5

In assay [22] the test system is Shigella flexneri. Nature of the assay: Antimicrobial activity against Shigella flexneri RCMB 0100542 assessed as diameter of zone inhibition at 5 mg/ml after 24 hrs by agar well diffusion assay. The format is functional. The conditions noted are these: RCMB 0100542, 24 h, read-out: DIZ. The essentials: as §5
Assay [23] deals with Aspergillus fumigatus. Nature of the assay: Antimicrobial activity against Aspergillus fumigatus RCMB 02564 after 72 hrs by macro-tube dilution technique. The format is functional. The conditions noted are these: RCMB 02564, 72 h. The essentials: as §4
For assay [24], the system named is Aspergillus clavatus. Kind of assay: Antimicrobial activity against Aspergillus clavatus RCMB 02593 assessed as diameter of zone inhibition at 5 mg/ml after 72 hrs by agar well diffusion assay. The conditions noted are these: RCMB 02593, 72 h, read-out: DIZ. The format is functional. The essentials:
as §3

≈ marks a conversion by molar mass, not a printed value.

As usually defined, the MIC is the lowest concentration found to suppress growth. Higher therefore signals a less susceptible organism. Regarding GENTAMICIN, the MIC with Shigella flexneri [1] was 0.48 µg/mL; in the assay on Proteus vulgaris [2] it was 1.95 µg/mL; with Klebsiella pneumoniae [3], 0.24 µg/mL. Further, the inhibition zone (IZ) in the assay with Shigella flexneri [4] was 24.8 mm; in the assay on Klebsiella pneumoniae [5] it was 26.3 mm; in the assay on Proteus vulgaris [6] it was 23.4 mm.
Consider `CC1(C)S[C@@H]2[C@H](NC(=O)[C@H](N)c3ccccc3)C(=O)N2[C@H]1C(=O)O` [AMPICILLIN], for which the values for the MIC (with Staphylococcus aureus [7]; in the assay on Bacillus subtilis [10]; in [11]) were 0.06 µg/mL (≈ 0.172 µM), 0.007 µg/mL (≈ 0.02 µM) and 0.48 µg/mL (≈ 1.37 µM), respectively. Also, the zone of inhibition at 1000 µg/mL stood at 25.4 mm in assay [8], 34.6 mm in the assay on Bacillus subtilis [9] and 28.9 mm in the assay with Staphylococcus aureus [12].
For the molecule `CCOC(=O)c1c(C)nn(-c2ccc3ccccc3n2)c1N`, the MIC came out at 15.6 µg/mL (≈ 52.7 µM) against Shigella flexneri [1]; 1.95 µg/mL (≈ 6.58 µM) with Staphylococcus aureus [7]; 3.9 µg/mL (≈ 13.2 µM) in the assay with Aspergillus clavatus [14]; 125 µg/mL (≈ 422 µM) in the assay with Proteus vulgaris [2]; 1.95 µg/mL (≈ 6.58 µM) with Candida albicans [15]; 31.2 µg/mL (≈ 105 µM) against Klebsiella pneumoniae [3]. The MIC against Bacillus subtilis [10] amounted to 1.95 µg/mL (≈ 6.58 µM); in assay [11] it was 15.6 µg/mL (≈ 52.7 µM); with Aspergillus fumigatus [23] it was 31.2 µg/mL (≈ 105 µM). For the same molecule, the zone of inhibition at 5000 µg/mL with Candida albicans [13] was 19.8 mm; with Bacillus subtilis [16] it was 20.2 mm; in [17], 17.3 mm; with Proteus vulgaris [18], 13.6 mm; with Klebsiella pneumoniae [19], 15.9 mm; with Aspergillus fumigatus [20], 16.3 mm. Further, the zone of inhibition at 5000 µg/mL amounted to 20.3 mm with Staphylococcus aureus [21], 16.8 mm in the assay on Shigella flexneri [22] and 18.6 mm with Aspergillus clavatus [24].
For `Cc1nn(-c2ccc3ccccc3n2)c(N)c1C#N`, the minimum inhibitory concentration (MIC) in the assay with Shigella flexneri [1] worked out at 31.2 µg/mL (≈ 125 µM); in the assay with Staphylococcus aureus [7], 3.9 µg/mL (≈ 15.6 µM); with Aspergillus clavatus [14], 7.8 µg/mL (≈ 31.3 µM); against Proteus vulgaris [2], 500 µg/mL (≈ 2010 µM); in the assay on Candida albicans [15], 1.95 µg/mL (≈ 7.82 µM); in the assay with Klebsiella pneumoniae [3], 31.2 µg/mL (≈ 125 µM). Also, the MIC against Bacillus subtilis [10] turned out to be 0.98 µg/mL (≈ 3.93 µM); in [11], 0.98 µg/mL (≈ 3.93 µM); in the assay on Aspergillus fumigatus [23], 15.6 µg/mL (≈ 62.7 µM). The zone of inhibition at 5000 µg/mL is 20.4 mm in the assay on Candida albicans [13]; 20.9 mm in the assay on Bacillus subtilis [16]; 20.6 mm in assay [17]; 11.6 mm with Proteus vulgaris [18]; 15.7 mm with Klebsiella pneumoniae [19]; 16.8 mm in the assay on Aspergillus fumigatus [20]. Besides, the zone of inhibition at 5000 µg/mL was 19.2 mm in the assay with Staphylococcus aureus [21], 15.9 mm in the assay with Shigella flexneri [22] and 18.3 mm in the assay with Aspergillus clavatus [24].
